# Data from ChEMBL document CHEMBL1156382, “New steroidal alkaloids from an undescribed sponge of the genus Corticium” (2001).
# Calls of active or inactive are those of the source. The rule behind the calls is not given here.
# Tests used:
# Nucleic Acid [1] = assay: Induction of Escherichia coli double stranded DNA cleavage at 10 ug/20 mL by gel electrophoresis; type: nucleic-acid assay
# Summary of the method: (§1)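 Nucleic acids (double-stranded DNA and 16S rRNA) were isolated from E. coli and exposed to compound at 10 µg/20 mL; cleavage was scored by gel electrophoresis.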
# K562 = assay: Cytotoxicity against human K562 cells; type: functional; conditions: read-out: LC50 (the source's name)
# Candida albicans = assay: Antifungal activity against Candida albicans at 25 ug/disk by paper disk method; type: functional; conditions: read-out: IZ
# Summary of the method: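 Paper disk diffusion against Candida albicans with 25 µg loaded per disk; read-out is the diameter of the clear zone of inhibition, in mm.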
# Nucleic Acid [2] = assay: Induction of Escherichia coli 16S rRNA cleavage at 10 ug/20 mL by gel electrophoresis; type: nucleic-acid assay; summary of the method: as §1
Structure (SMILES),Activity (Nucleic Acid [1]),CC50 (K562) [µg/mL],zone of inhibition at 25 µg/disc (Candida albicans) [mm],Activity (Nucleic Acid [2])
CC(C)=C1CCN=C1C[C@@H](C)[C@H]1CC[C@H]2C3=CC[C@H]4[C@@H](O)[C@@H](N(C)C)CC[C@]4(C)[C@H]3CC[C@]12C [LOKYSTEROLAMINE A],inactive,0.9,9,inactive
CC(C)=C1CC[N+]([O-])=C1C[C@@H](C)[C@H]1CC[C@H]2C3=CC[C@H]4[C@@H](O)[C@@H](N(C)C)CC[C@]4(C)[C@H]3CC[C@]12C [PLAKINAMINE E],Active,0.2,12,Active
CC(C)=C1CCN=C1C[C@@H](C)[C@H]1CC[C@H]2C3=CC[C@H]4C(=O)[C@@H](N(C)C)CC[C@]4(C)[C@H]3CC[C@]12C [PLAKINAMINE F],inactive,1.3,8,inactive
